Article PMC4090943 (Bioorganic & medicinal chemistry letters, 2014)

Assays:
[1] = tested on: marble burying; conditions: mice; ref 7a,d; cited from earlier work
[2] = target: rat mGlu5 (Rattus norvegicus, UniProt P31424); test: Calcium mobilization mGlu5 assay; format: cell-based; conditions: HEK293A cells expressing rat mGlu5; EC80 glutamate; average of n ≥ 3
[3] = non-human primate regulatory toxicology studies; cited from earlier work
[4] = tested on: the other seven mGlus; test: Cell based functional mGlu selectivity assays; conditions: 10μM
[5] = tested on: 68 clinically relevant GPCRs, ion channels, kinases, and transporters; test: LeadProfilingScreen radioligand binding assay panel; conditions: 10 μM compound; 68 targets
[6] = Rat PO tissue distribution study; format: in vivo, male Sprague-Dawley rats; conditions: rat PO 10 mg/kg, 60 min
In short: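 Male Sprague-Dawley rats (n=2 per time point) received a single 10 mg/kg oral dose in 10% Tween 80 in 0.5% MC. At 60 min they were euthanized and decapitated, and blood, hepatic portal vein and brain were collected. After protein precipitation, plasma and brain homogenate supernatants were analysed by LC-MS/MS.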

[7] = tested on: marble burying; test: Mouse marble burying model of anxiety; format: in vivo; conditions: mice, IP, 15 minute pretreatment; P < 0.05 vs. vehicle, Dunnett's test
In short: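 Naïve mice given the test compound IP, with a vehicle control group, and then placed with glass marbles in deep bedding. The read-out was the number of marbles buried. n = 7-8 per dose. Each dose group was compared with the vehicle group by Dunnett's test (P < 0.05).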

Chain of rat mGlu5 (P31424 21-1203): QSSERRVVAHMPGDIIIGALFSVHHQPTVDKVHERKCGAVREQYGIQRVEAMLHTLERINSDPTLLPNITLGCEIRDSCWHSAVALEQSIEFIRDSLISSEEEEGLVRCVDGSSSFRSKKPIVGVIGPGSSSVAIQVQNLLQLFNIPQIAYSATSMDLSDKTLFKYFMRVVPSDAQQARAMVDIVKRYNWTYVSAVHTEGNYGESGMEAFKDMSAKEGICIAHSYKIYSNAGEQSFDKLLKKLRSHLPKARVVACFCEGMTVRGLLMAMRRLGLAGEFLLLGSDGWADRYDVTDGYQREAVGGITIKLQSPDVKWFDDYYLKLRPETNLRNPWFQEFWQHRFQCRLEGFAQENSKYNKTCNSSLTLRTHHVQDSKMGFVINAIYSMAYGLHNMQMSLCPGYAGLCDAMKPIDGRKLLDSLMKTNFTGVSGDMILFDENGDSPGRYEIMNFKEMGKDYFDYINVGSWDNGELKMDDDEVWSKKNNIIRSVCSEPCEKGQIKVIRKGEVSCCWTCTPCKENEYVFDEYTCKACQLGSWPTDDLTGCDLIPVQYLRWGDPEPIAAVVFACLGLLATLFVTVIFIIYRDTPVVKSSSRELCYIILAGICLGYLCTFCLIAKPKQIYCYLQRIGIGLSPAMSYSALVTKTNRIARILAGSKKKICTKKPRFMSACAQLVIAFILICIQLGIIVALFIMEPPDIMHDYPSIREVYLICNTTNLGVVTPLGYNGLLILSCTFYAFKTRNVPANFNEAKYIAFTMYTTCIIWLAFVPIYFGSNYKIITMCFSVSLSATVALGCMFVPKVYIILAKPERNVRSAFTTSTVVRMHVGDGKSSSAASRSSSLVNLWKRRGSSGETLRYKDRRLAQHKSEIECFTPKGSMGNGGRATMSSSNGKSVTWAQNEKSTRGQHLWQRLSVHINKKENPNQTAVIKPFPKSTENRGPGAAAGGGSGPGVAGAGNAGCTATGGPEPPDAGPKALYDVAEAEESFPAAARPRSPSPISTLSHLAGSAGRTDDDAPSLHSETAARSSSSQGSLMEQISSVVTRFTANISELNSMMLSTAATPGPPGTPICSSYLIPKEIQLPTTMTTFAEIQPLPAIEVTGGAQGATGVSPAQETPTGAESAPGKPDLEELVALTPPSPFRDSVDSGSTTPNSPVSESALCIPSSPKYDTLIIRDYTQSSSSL

mGlu5 pIC50 (± SEM) [2] | Structure (SMILES) | other results
 | Cc1cccc(C#Cc2ccccc2)n1 [MPEP] | effect on marble burying [1]: inhibit marble burying
<4.5 | O=C(Nc1cncc(Oc2cncc(F)c2)n1)c1cccc(Cl)c1F [Compound 42] | 
<4.5 | O=C(Nc1cncc(Oc2cncc(F)c2)n1)c1cccnn1 [Compound 61] | 
<4.5 | COc1cc(OC)cc(C(=O)Nc2cncc(Oc3cncc(F)c3)n2)c1 [Compound 49] | 
 | O=C(c1ccc(OC(F)F)c(C#Cc2ccccn2)c1)N1Cc2cccnc2C1 [GRN-529] | toxicology finding [3]: biliary epithelial hyperplasia
<4.5 | O=C(Nc1cncc(Oc2cncc(F)c2)n1)c1cc(Cl)cc(Cl)c1 [Compound 47] | 
 | CN1CC(=O)NC1=NC(=O)Nc1cccc(Cl)c1 [fenobam] | effect on marble burying [1]: inhibit marble burying
<4.5 | O=C(Nc1cncc(Oc2cncc(F)c2)n1)c1cccnc1 [Compound 60] | 
<4.5 | O=C(Nc1cncc(Oc2cncc(F)c2)n1)c1ccncn1 [Compound 63] | 
<4.5 | N#Cc1cc(F)cc(C(=O)Nc2cncc(Oc3cncc(F)c3)n2)c1 [Compound 50] | 
<4.5 | O=C(Nc1cncc(Oc2cncc(F)c2)n1)c1cc(F)cc(F)c1 [Compound 46] | 
 | O=C(Nc1cncc(Oc2cncnc2)n1)c1cc(Cl)ccn1 [Compound 68, 4-chloro-N-(6-(pyrimidin-5-yloxy)pyrazin-2-yl)picolinamide] | activity against the other seven mGlus [4]: no detectable activity; significant responses (>50% inhibition of radioligand binding) in panel [5]: no significant responses were found; HPV (hepatic portal vein) concentration [6]: 1.31 µM; brain concentration [6]: 1450 nM; plasma concentration [6]: 920 nM; doses giving statistically significant inhibition of marble burying [7]: greater than or equal to 10 mg/kg
<4.5 | Cc1ccc(C(=O)Nc2cncc(Oc3cncnc3)n2)s1 [Compound 65] | 
